From PubChem
Compounds with a hit are over-represented: about 2.7% of the library has one in this group of screens.
RAM inhibit: blocks the yeast RAM network | S. cerevisiae dse1pr::URA3 reporter, 5-FOA growth OD615, 2 d; analog-sensitive cbk1-as2 kinase mutant strain | inhibition, % at 50 µM | 190,000 compounds, 1.8% hits | AID 868;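 active = inhibition above a set limit, 3 SD over mean compound inhibition, cut at about 8.4% in these data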;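 note: inhibition rescues growth on 5-FOA so higher OD means more RAM inhibition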
Yeast life ext: extends the lifespan of yeast; S. cerevisiae growth with nicotinamide, OD615; deaD strain in restrictive glucose medium; AID 775; inhibition of the nicotinamide effect, % at 10 µM; 130,000 compounds, 0.68% hits;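 active = inhibition above a set limit, placed 3 SD over the median of all compounds, cut at about 26% in these data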
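assay system = DeaD-strain S. cerevisiae | buffer or medium = restrictive glucose medium | reagent = 1.5 mM nicotinamide | compound = 10 µM single point, 0.25% DMSO | incubation = 48 h compound exposure at 30 °C, humidified | signal = OD615 measurement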
SDO1 yeast rescue: restores growth of sdo1-depleted yeast; S. cerevisiae sdo1-depleted JHY4D growth rescue, OD600 30 h; hits give high values; pdr5 snq2 efflux-pump mutant strain; 140,000 compounds, 0.21% hits; AID 817; z-score at 10 µM;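 active = z-score above 3 at both the 24 hr and the 30 hr optical density reads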
Yeast growth inh: reduces growth of yeast BB579 in restrictive medium; S. cerevisiae BB579 growth, OD615, 48 h; AID 804; inhibition, % at 10 µM; 140,000 compounds, 0.51% hits;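 active = inhibition above a set limit, 3 SD over the mean compound inhibition, cut at about 44% in these data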
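Test system: DeaD yeast strain BB579 / Buffer or medium: restrictive glucose-based CSMM-D medium / Doses: single 10 µM dose / Schedule: 4 h cell preincubation, 48 h compound exposure, 30 °C humidified / Technique: culture absorbance at 615 nm / Controls: amphotericin B positive control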
RAM efflux-def: RAM network inhibition, efflux-deficient strain; 1,200 tested, under 10 active; shares compounds with RAM inhibit; AID 1305; max inhibition, %; S. cerevisiae efflux-deficient reporter strain, 5-FOA growth OD615, 2 days; call rule not given here
Of the large screens only hits and unclear results are named; the others gave an inactive call (follow-up assays come after a bar, where shown).

CON/C=C(\C=Nc1ccc(C(F)(F)F)cc1)c1ncc(C(F)(F)F)cc1Cl	RAM inhibit 13 | RAM efflux-def inactive
CN(C)c1ncc(C2=C(Cl)C(=O)C(N3CCCC3)=C(Cl)C2=O)s1	none (no result: Yeast life ext)
COCCCN1CN=C(Nc2nc3ccccc3o2)NC1	none (no result: Yeast life ext, SDO1 yeast rescue, Yeast growth inh)
CCC1CCCCN1C(=O)CCc1nnc(C2CCCCC2)o1 (stereo not given)	none (no result: Yeast life ext, SDO1 yeast rescue, Yeast growth inh)
CCN(CC)S(=O)(=O)c1ccc(NC(=O)CCC2CCCCC2)cc1	RAM inhibit 12 | RAM efflux-def inactive
CCOC(=O)c1c(-c2ccc(C)o2)csc1NC(=O)CSc1nncs1	RAM inhibit 12 | RAM efflux-def inactive
O=c1c(Cl)c(Cl)cnn1Cc1ccc(F)cc1	none (no result: Yeast life ext, SDO1 yeast rescue, Yeast growth inh)
CC(CCc1ccccc1)NC(=O)Cc1cccs1 (stereo not given)	none (no result: Yeast life ext, SDO1 yeast rescue, Yeast growth inh)
COCCCNC(=S)N1CCCN(c2nc3c(C)c(C)ccc3cc2C#N)CC1	RAM inhibit 16 (no result: Yeast life ext, SDO1 yeast rescue, Yeast growth inh) | RAM efflux-def inactive
O=C(c1cnc(-c2ccccc2)s1)c1ccc(Cl)cc1Cl	RAM inhibit 13 | RAM efflux-def inactive
CCOC(=O)c1c(NC(=S)Nc2ccc(F)cc2)sc2c1CCC2	none
Nc1ccc2c(c1)nc(Cc1ccccc1)n2CCO	none (no result: Yeast life ext, SDO1 yeast rescue, Yeast growth inh)
O=C(CSCc1c(F)cccc1Cl)Nc1ccccc1C(=O)N1CCOCC1	none (no result: Yeast life ext, SDO1 yeast rescue, Yeast growth inh)
Cc1ccc(CN2C(=O)CCC2C(=O)NCc2ccccc2Cl)cc1 (stereo not given)	none (no result: Yeast life ext, SDO1 yeast rescue, Yeast growth inh)
CCOC(=O)c1c(C)[nH]c(N=Nc2cccc(C)c2)c1C	RAM inhibit 12 | RAM efflux-def inactive
COc1ccc(N2CCN(C(=O)CCN3C(=S)NC(C)(C)CC3C)CC2)cc1 (stereo not given)	none (no result: Yeast life ext, SDO1 yeast rescue, Yeast growth inh)
O=P(COCCCCCOCP(=O)(c1ccccc1)c1ccccc1)(c1ccccc1)c1ccccc1	none (no result: Yeast life ext, SDO1 yeast rescue, Yeast growth inh)
CCOc1ccc(-c2nn(-c3ccccc3)cc2/C=C2\SC(=S)N(Cc3ccco3)C2=O)cc1	RAM inhibit 12 | RAM efflux-def inactive
Cn1c(-c2ccc(F)cc2)cnc1NCc1ccc(F)cc1	none
Cc1ccc(-c2noc(CSc3nnc(CCc4ccccc4)n3-c3ccccc3)n2)cc1	RAM inhibit 14 | RAM efflux-def inactive
C=CCSc1nc(-c2ccc(OC)cc2)c(C#N)c(=O)n1CC=C	RAM inhibit 12 (no result: Yeast life ext, SDO1 yeast rescue, Yeast growth inh) | RAM efflux-def inactive
CCN(CC)C(=O)CSc1ncccc1-c1nc2ccccc2[nH]1	none (no result: Yeast life ext, SDO1 yeast rescue, Yeast growth inh)
Cc1ccc(C(=O)C(OC(=O)CCC(=O)Nc2cccc(C)c2)c2ccccc2)cc1 (stereo not given)	RAM inhibit 13 | RAM efflux-def inactive
COc1ccc(NC(=O)CC(NCCc2ccccc2)C(=O)O)c(OC)c1 (stereo not given)	none
CCCOc1ccc(-c2nc(OCC)c3ccccc3n2)cc1	RAM inhibit 13 | RAM efflux-def inactive
COc1ccc(C)cc1S(=O)(=O)N(CC(=O)NCc1ccc(Cl)cc1)Cc1ccccc1	RAM inhibit 12 | RAM efflux-def inactive
O=C(Nc1ccn(Cc2ccccc2F)n1)c1ccc(COc2ccc(Br)cc2)cc1	RAM inhibit 16 | RAM efflux-def inactive
O=C(C1=C(O)C(=O)N(CCc2ccccc2)C1c1cccnc1)c1ccco1 (stereo not given)	none
N#C/C(=C\Nc1ccccc1SC(F)(F)F)c1nc(-c2ccccc2)cs1	RAM inhibit 12 | RAM efflux-def inactive
COc1ccc(OC)c(NC(=O)COC(=O)Cc2ccc(-c3ccccc3)cc2)c1	RAM inhibit 14 | RAM efflux-def inactive
Cc1cc(S(=O)(=O)N2CCN(c3ccccc3C)CC2)ccc1F	none
COc1ccc(C(=O)Nc2cc(OC)c(Cl)cc2OC)cc1	RAM inhibit 11 (no result: Yeast life ext, SDO1 yeast rescue, Yeast growth inh) | RAM efflux-def inactive
COc1cccc(C(=O)NN2c3ccccc3CCc3ccccc32)c1	RAM inhibit 13 | RAM efflux-def inactive
CCC1CN(C(=O)Nc2ccc(C)cc2)c2cc(C)ccc2O1 (stereo not given)	none (no result: Yeast life ext, SDO1 yeast rescue, Yeast growth inh)
CN(C(=S)Nc1ccc(Oc2ccccc2)cc1)c1ccc(O)cc1	RAM inhibit 14 | RAM efflux-def inactive
CCOC(=O)c1cc(-c2ccccc2)sc1NC(=O)C(C)Sc1nnnn1C (stereo not given)	none
O=C(NC(=S)Nc1ccc(Oc2ccccc2)cc1)c1ccc(Cl)cc1	RAM inhibit 12 | RAM efflux-def inactive
CC1Cc2ccccc2N1C(=O)CSc1nccc(=O)[nH]1 (stereo not given)	none (no result: Yeast life ext, SDO1 yeast rescue, Yeast growth inh)
Cc1cnn(-c2nc(-c3ccccc3)cc(-c3ccccc3)n2)c1	RAM inhibit 14 (no result: Yeast life ext, SDO1 yeast rescue, Yeast growth inh) | RAM efflux-def inactive
CN1CCS/C1=C/C=C1\SC(=S)N(CC(=O)O)C1=O	none (no result: Yeast life ext, SDO1 yeast rescue, Yeast growth inh)
